Experimental data as given in ChEMBL document CHEMBL1629636, “In vitro susceptibility of Borrelia spielmanii to antimicrobial agents commonly used for treatment of Lyme disease” (2009).

How the values were obtained:
[1] = test system: Borrelia spielmanii; assay: Antimicrobial activity against Borrelia spielmanii isolate PC-Eq17 after 120 hrs by colorimetric assay; type: functional; conditions: Borreliella spielmanii, isolate PC-Eq17, 120 h
[2] = test system: Borrelia burgdorferi; assay: Antimicrobial activity against Borrelia burgdorferi isolate LW2 after 72 hrs by colorimetric assay; type: functional; conditions: Borreliella burgdorferi, isolate LW2, 72 h
Method in brief: (§1)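 Tested in microtiter trays preloaded with lyophilized antibiotics; clinical isolates were low-passage (10 to 20 passages). MIC was read by colorimetric assay after 72 h. MBC was defined as 100% killing in liquid medium at 72 h: aliquots from vials showing no growth were diluted 1:1,000 in BSK and checked for regrowth after 3 weeks of subculture. Values are medians of three independent experiments on separate days.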

[3] = test system: Borrelia garinii; assay: Antimicrobial activity against Borrelia garinii isolate M2094 after 72 hrs by colorimetric assay; type: functional; conditions: Borreliella garinii, isolate M2094, 72 h; method in brief: as §1
[4] = test system: Borrelia afzelii; assay: Antimicrobial activity against Borrelia afzelii isolate G600 after 72 hrs by colorimetric assay; type: functional; conditions: Borreliella afzelii, isolate G600, 72 h; method in brief: as §1
[5] = test system: Borrelia spielmanii; assay: Antimicrobial activity against Borrelia spielmanii isolate PHap after 72 hrs by colorimetric assay; type: functional; conditions: Borreliella spielmanii; method in brief: as §1
[6] = test system: Borrelia spielmanii; assay: Antimicrobial activity against Borrelia spielmanii isolate PMew after 72 hrs by colorimetric assay; type: functional; conditions: Borreliella spielmanii; method in brief: as §1
[7] = test system: Borrelia garinii; assay: Antimicrobial activity against Borrelia garinii isolate PSth after 72 hrs by colorimetric assay; type: functional; conditions: Borreliella garinii; method in brief: as §1
[8] = test system: Borrelia spielmanii; assay: Antimicrobial activity against Borrelia spielmanii isolate PJes after 72 hrs by colorimetric assay; type: functional; conditions: Borreliella spielmanii; method in brief: as §1
[9] = test system: Borrelia spielmanii; assay: Antimicrobial activity against Borrelia spielmanii isolate PAnz after 72 hrs by colorimetric assay; type: functional; conditions: Borreliella spielmanii; method in brief: as §1
[10] = test system: Borrelia spielmanii; assay: Antimicrobial activity against Borrelia spielmanii isolate PSig2 after 72 hrs by colorimetric assay; type: functional; conditions: Borreliella spielmanii, isolate PSig2, 72 h; method in brief: as §1
[11] = test system: Borrelia spielmanii; assay: Antimicrobial activity against Borrelia spielmanii isolate TIsar3 after 72 hrs by colorimetric assay; type: functional; conditions: Borreliella spielmanii, isolate TIsar3, 72 h; method in brief: as §1
[12] = test system: Borrelia spielmanii; assay: Antimicrobial activity against Borrelia spielmanii isolate PC-Eq17 assessed as reduction in bacterial count at 2 ug/ml after 72 hrs; type: functional, Borreliella spielmanii; design: scale not given: the % may be the effect or the level left
Method in brief: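 Time-kill assay: the isolate was exposed to ceftriaxone for up to 120 h. Growth was followed by conventional counts of morphologically intact motile cells and compared with a drug-free growth control. Values are means of two independent experiments run on different days.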

[13] = test system: Staphylococcus aureus; assay: Antimicrobial activity against Staphylococcus aureus ATCC 29213 after 72 hrs by colorimetric assay; type: functional; conditions: ATCC 29213, 72 h
Method in brief: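 Quality-control MIC followed the CLSI method with two changes: BSK medium was used, and the antibiotic-medium preparation was preincubated for 48 h before testing. Tests were run on three different days, and the MIC reported is the median of the three.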

[14] = Antimicrobial activity against Borrelia spielmanii A14S after 72 hrs by colorimetric assay; type: functional; conditions: Borreliella spielmanii
Method in brief: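 Low-passage isolates (10 to 20 passages) grown in BSK medium were tested in microtiter trays precoated with lyophilized antimicrobials. MIC was read colorimetrically after 72 h. Independent experiments were run on three different days, and the MIC reported is the median of the three.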

[15] = test system: Borrelia afzelii; assay: Antimicrobial activity against Borrelia afzelii isolate G1039 after 72 hrs by colorimetric assay; type: functional; conditions: Borreliella afzelii, isolate G1039, 72 h; method in brief: as §1
[16] = test system: Borrelia spielmanii; assay: Antimicrobial activity against Borrelia spielmanii isolate PC-Eq17 after 72 hrs by colorimetric assay; type: functional; conditions: Borreliella spielmanii, isolate PC-Eq17, 72 h; method in brief: as §1
[17] = test system: Borrelia; assay: Antimicrobial activity against Borrelia clinical isolate after 72 hrs by colorimetric assay; type: functional; conditions: for MIC90: Borrelia, 72 h; method in brief: as §1
[18] = test system: Borrelia spielmanii; assay: Antimicrobial activity against Borrelia spielmanii isolate TIsar2 after 72 hrs by colorimetric assay; type: functional; conditions: Borreliella spielmanii, isolate TIsar2, 72 h; method in brief: as §1
[19] = test system: Borrelia garinii; assay: Antimicrobial activity against Borrelia garinii isolate G1 after 72 hrs by colorimetric assay; type: functional; conditions: Borreliella garinii, isolate G1, 72 h; method in brief: as §1
[20] = Antimicrobial activity against Borrelia burgdorferi B31 after 72 hrs by colorimetric assay; type: functional; conditions: Borreliella burgdorferi; method in brief: as §1
[21] = test system: Borrelia spielmanii; assay: Antimicrobial activity against Borrelia spielmanii isolate PMai after 72 hrs by colorimetric assay; type: functional; conditions: Borreliella spielmanii; method in brief: as §1
[22] = test system: Borrelia afzelii; assay: Antimicrobial activity against Borrelia afzelii isolate FEM1 after 72 hrs by colorimetric assay; type: functional; conditions: Borreliella afzelii, isolate FEM1, 72 h; method in brief: as §1

CO/N=C(\C(=O)N[C@@H]1C(=O)N2C(C(=O)O)=C(CSc3nc(=O)c(O)nn3C)CS[C@H]12)c1csc(N)n1 [CEFTRIAXONE]
0.0625 µg/mL: MIC [4] | MIC [5] | MIC [11] | MIC90 [17] | MIC [21] | MIC [22]
1 µg/mL: MBC [9] | MBC [10]
4 µg/mL: MBC [2] | MBC [6] | MIC [13] | MBC90 [17] | MBC [21]
0.0156 µg/mL: MIC [9] | MIC [18]
0.5 µg/mL: MBC [4] | MBC [11] | MBC [14] | MBC [15] | MBC [18]
99.9%: Activity [12]
0.125 µg/mL: MIC [6]
0.0312 µg/mL: MIC [2] | MIC [3] | MIC [7] | MIC [8] | MIC [10] | MIC [14] | MIC [15] | MIC [16] | MIC [19] | MIC [20]
2 µg/mL: MBC [1] | MBC [3] | MBC [5] | MBC [7] | MBC [8] | MBC [16] | MBC [19] | MBC [20] | MBC [22]

CC[C@H]1OC(=O)[C@H](C)[C@@H](O[C@H]2C[C@@](C)(OC)[C@@H](O)[C@H](C)O2)[C@H](C)[C@@H](O[C@@H]2O[C@H](C)C[C@H](N(C)C)[C@H]2O)[C@](C)(O)C[C@@H](C)C(=O)[C@H](C)[C@@H](O)[C@]1(C)O [ERYTHROMYCIN]
2 µg/mL: MBC [4] | MBC [5] | MBC [6] | MBC [9] | MBC [10] | MBC [11] | MBC [14] | MBC [15] | MBC [22]
0.0312 µg/mL: MIC [2] | MIC [3] | MIC [4] | MIC [6] | MIC [7] | MIC [11] | MIC90 [17] | MIC [18] | MIC [20] | MIC [22]
0.0079 µg/mL: MIC [5] | MIC [9] | MIC [10] | MIC [21]
1 µg/mL: MBC [8] | MBC [18] | MBC [21]
0.25 µg/mL: MIC [13]
4 µg/mL: MBC [2] | MBC [3] | MBC [7] | MBC [16] | MBC90 [17] | MBC [19] | MBC [20]
0.0156 µg/mL: MIC [8] | MIC [14] | MIC [15] | MIC [16] | MIC [19]

CC[C@H]1OC(=O)[C@H](C)[C@@H](O[C@H]2C[C@@](C)(OC)[C@@H](O)[C@H](C)O2)[C@H](C)[C@@H](O[C@@H]2O[C@H](C)C[C@H](N(C)C)[C@H]2O)[C@](C)(OC)C[C@@H](C)C(=O)[C@H](C)[C@@H](O)[C@]1(C)O [CLARITHROMYCIN]
1 µg/mL: MBC [3] | MBC [6] | MBC [9] | MBC [10] | MBC [11] | MBC [14] | MBC [15] | MBC [16] | MBC90 [17] | MBC [19] | MBC [22]
0.0019 µg/mL: MIC [5] | MIC [9] | MIC [10] | MIC [16] | MIC [19] | MIC [21]
4 µg/mL: MBC [2]
0.063 µg/mL: MIC [13]
0.0039 µg/mL: MIC [2] | MIC [3] | MIC [8] | MIC [14] | MIC [15] | MIC [22]
0.5 µg/mL: MBC [4] | MBC [5] | MBC [8] | MBC [18] | MBC [21]
0.0079 µg/mL: MIC [4] | MIC [6] | MIC [7] | MIC [11] | MIC90 [17] | MIC [18] | MIC [20]
2 µg/mL: MBC [7] | MBC [20]
